Test results reported in article PMC11223228 (ACS Omega, 2024).
pIC50: −log10 of the molar value.

Molecular target: T1, EhPSP (Entamoeba histolytica, UniProt N9V397)
T1 sequence (N9V397 1-205): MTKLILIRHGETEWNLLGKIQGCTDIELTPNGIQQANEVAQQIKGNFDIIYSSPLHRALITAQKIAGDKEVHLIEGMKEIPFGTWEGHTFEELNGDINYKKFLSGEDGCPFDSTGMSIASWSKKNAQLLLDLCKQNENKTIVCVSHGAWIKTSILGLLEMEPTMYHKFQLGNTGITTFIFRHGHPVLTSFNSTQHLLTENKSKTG
Experiment: In vitro enzyme inhibition assay of EhPSP phosphatase activity
Assay type: biochemical
Details: for inhibition of enzymatic activity (in words): 21 compounds tested
Method in brief: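 Recombinant C-terminal 6X-His EhPSP, expressed in E. coli BL21 (DE3) and purified by Ni-NTA then size exclusion. Reaction in 50 mM HEPES-NaOH pH 8.0, 1 mM DTT, 1 mM EDTA, 25 μg enzyme. Compound preincubated 10 min RT, then OPLS added and run 2−5 min RT. Stopped with malachite green, A630 of released phosphate. % inhibition vs no-compound control, IC50 from log-concentration curve.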

pIC50 (IC50, OPLS 2.0 mM, compound 20 nM to 500 μM)	SMILES	inhibition of enzymatic activity (in words)
	O=S(=O)(O)c1ccc2c(S(=O)(=O)O)cccc2c1 [AE-562/12222184, 1,6-naphthalenedisulfonic acid]	displayed the inhibition of enzymatic activity
~3.43	Cc1nc2ccc(CN(C)c3ccc(C(=O)N[C@@H](CCC(=O)O)C(=O)O)s3)cc2c(=O)[nH]1 [Raltitrexed, (2S)-2-[[5-[methyl-[(2-methyl-4-oxo-3H-quinazolin-6-yl)methyl]amino]thiophene-2-carbonyl]amino]pentanedioic acid]	displayed the inhibition of enzymatic activity
